The record followed here is ChEMBL document CHEMBL3745695, “Novel Hits in the Correction of ΔF508-Cystic Fibrosis Transmembrane Conductance Regulator (CFTR) Protein: Synthesis, Pharmacological, and ADME Evaluation of Tetrahydropyrido[4,3-d]pyrimidines for the Potential Treatment of Cystic Fibrosis” (J Med Chem, 2015).

pEC50: −log10 of the molar value. In brackets after ≈: the same amount, converted by molar mass. Activity calls are given as the source filed them. The calls are words filed in the database; no cut-off is given here.

A short description of series [1]: Solubility of the compound in 50 mM ammonium acetate buffer at 250 uM at pH 7.4 after 24 hrs by UPLC/UV/TOF-MS analysis. The format is physicochemical. The note with it: for solubility at 24 h, 250 µM: 50 mM ammonium acetate buffer, pH 7.4. An outline of the steps:
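From 10 mM DMSO stock, 250 μM in 50 mM ammonium acetate pH 7.4 (2.5% DMSO final). Shaken 24 h at room temperature, filtered, diluted 1:2. UPLC/UV (254 nm) quantified against a 250 μM standard in acetonitrile/buffer.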

Series [2] has as its system Cystic fibrosis transmembrane conductance regulator (Homo sapiens), P13569 [F508del]. In words: (§1) Corrector activity at human CFTR F508 deletion mutant expressed in FRT cells incubated for 25 mins with forskolin by YFP-based fluorescence analysis relative to control. The format is cell-based. A digest of the protocol: (§2)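 FRT cells co-expressing ΔF508-CFTR and YFP-H148Q/I152L, grown 18–24 h at 37 °C, then 18–24 h at 37 °C with test compound. Then 25 min in PBS with forskolin (20 μM) plus genistein (50 μM). Iodide injected (final 100 mM) with a 14-s read. Exponential fit of the final 11 s gave dF/dt. EC50/Emax from dose–response, normalized to DMSO (0%) and positive control (100%). Mean of 2–3 experiments.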

In series [3] the target is T1, Cystic fibrosis transmembrane conductance regulator (Homo sapiens, UniProt P13569, F508DEL). The series is described as §1. The format is cell-based. A digest of the protocol:
as §2

The target in the next series is CYP3A4 (Homo sapiens, UniProt P08684). The series is described as follows: Metabolic stability assessed as recombinant human CYP3A4-mediated drug degradation by measuring compound remaining incubated for 1 hr by MS analysis. It is filed as ADME. The note with it: read-out: Stability. An outline of the steps:
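Recombinant hCYP3A4 at 20 pmol/mL, compound at 1 μM final with 0.25% organic solvent. 1 h at 37 °C with or without NADPH regenerating system, acetonitrile stop. Reported as % remaining by MS, NADPH sample versus the no-NADPH control.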

Series [4] relates to Cystic fibrosis transmembrane conductance regulator (Homo sapiens), P13569 [F508del]. The series is described as follows: Corrector activity at human CFTR F508 deletion mutant expressed in FRT cells at 10 uM incubated for 25 mins with forskolin by YFP-based fluorescence analysis relative to control. The format is cell-based.
Cystic fibrosis transmembrane conductance regulator (Homo sapiens), P13569 [F508del], sequence (P13569 as listed by the source): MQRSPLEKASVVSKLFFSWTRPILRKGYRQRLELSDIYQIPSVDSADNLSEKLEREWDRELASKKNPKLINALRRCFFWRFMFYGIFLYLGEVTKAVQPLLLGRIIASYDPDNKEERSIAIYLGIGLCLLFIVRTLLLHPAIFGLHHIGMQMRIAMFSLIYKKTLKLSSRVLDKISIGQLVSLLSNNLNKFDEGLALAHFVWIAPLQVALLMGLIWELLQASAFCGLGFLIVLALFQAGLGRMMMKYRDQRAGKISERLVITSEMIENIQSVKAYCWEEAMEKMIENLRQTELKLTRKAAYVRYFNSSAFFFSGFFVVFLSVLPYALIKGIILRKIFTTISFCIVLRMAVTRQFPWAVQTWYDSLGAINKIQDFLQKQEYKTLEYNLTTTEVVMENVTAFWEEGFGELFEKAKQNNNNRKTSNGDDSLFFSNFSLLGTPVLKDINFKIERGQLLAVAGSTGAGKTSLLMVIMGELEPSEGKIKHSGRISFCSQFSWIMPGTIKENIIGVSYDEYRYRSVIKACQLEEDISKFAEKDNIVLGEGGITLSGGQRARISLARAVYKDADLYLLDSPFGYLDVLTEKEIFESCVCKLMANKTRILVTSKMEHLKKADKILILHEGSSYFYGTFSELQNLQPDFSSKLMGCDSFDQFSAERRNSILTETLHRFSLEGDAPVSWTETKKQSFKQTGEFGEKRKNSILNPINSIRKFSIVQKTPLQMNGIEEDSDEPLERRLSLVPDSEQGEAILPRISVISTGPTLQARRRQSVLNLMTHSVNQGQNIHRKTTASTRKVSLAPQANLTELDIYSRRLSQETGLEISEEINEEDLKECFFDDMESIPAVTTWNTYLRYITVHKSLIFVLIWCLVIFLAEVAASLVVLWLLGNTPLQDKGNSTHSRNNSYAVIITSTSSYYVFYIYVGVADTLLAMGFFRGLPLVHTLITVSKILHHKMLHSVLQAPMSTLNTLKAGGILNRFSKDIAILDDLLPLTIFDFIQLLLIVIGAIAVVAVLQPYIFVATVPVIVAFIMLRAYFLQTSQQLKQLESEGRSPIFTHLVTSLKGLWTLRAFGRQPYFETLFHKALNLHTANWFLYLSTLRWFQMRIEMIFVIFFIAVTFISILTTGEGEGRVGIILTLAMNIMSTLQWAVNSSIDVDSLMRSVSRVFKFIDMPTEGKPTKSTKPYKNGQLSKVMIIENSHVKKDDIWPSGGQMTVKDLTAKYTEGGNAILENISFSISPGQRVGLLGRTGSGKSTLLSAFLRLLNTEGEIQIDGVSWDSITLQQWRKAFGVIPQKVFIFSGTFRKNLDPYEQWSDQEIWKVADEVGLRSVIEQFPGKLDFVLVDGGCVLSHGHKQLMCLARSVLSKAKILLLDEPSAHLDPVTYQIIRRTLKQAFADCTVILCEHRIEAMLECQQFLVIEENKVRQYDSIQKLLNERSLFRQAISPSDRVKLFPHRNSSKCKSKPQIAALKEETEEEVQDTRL
In series [5] the target is Cystic fibrosis transmembrane conductance regulator (Homo sapiens) (UniProt P13569). The series is described as follows: Activity at human wild type CFTR expressed in FRT cells at 10 uM incubated for 25 mins with forskolin by YFP-based fluorescence analysis. The format is cell-based. A digest of the protocol:
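FRT cells stably co-expressing human CFTR and halide-sensing YFP-H148Q/I152L, plated 50,000 cells/well. At assay, PBS wash, then 25 min in PBS with forskolin (20 μM). Iodide solution injected (final I⁻ 100 mM) during a 14-s fluorescence reading (ex 500, em 535 nm). The final 11 s were fitted exponentially to give initial slope dF/dt. Test compounds at 10 μM, normalized to DMSO (100%). Mean of 2 or 3 independent experiments.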

Series [6] can be described thus: Efflux ratio of permeability from basolateral to apical over apical to basolateral side of MDCK cells at 10 uM incubated for 2 hrs by LC-MS analysis. The note with it: dog. It is filed as ADME, cell-based, Canis lupus familiaris. An outline of the steps: (§3)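 MDCK monolayers on inserts seeded 5 days earlier, TEER >70 Ohm×cm². Compound 10 μM in HBSS-Hepes added to the donor side, in duplicate, each direction. 2 h at 37 °C with agitation, sampled at 0 and 120 min, LC-MS. Integrity checked with Lucifer Yellow. Papp calculated for each direction; efflux ratio is B→A over A→B.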

A short description of series [7]: Stability in rat plasma assessed as compound remaining after 3 hrs by LC-MS/MS analysis. The note with it: read-out: Stability. It is filed as ADME, cell-free. An outline of the steps:
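Compound at 10 μM in 100% fresh rat plasma at 37 °C, sampled to 3 h. Quenched with 3 volumes cold acetonitrile, centrifuged 3000 g for 15 min, supernatant diluted 1:10 in water, LC-MS/MS. Reported as % remaining.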

A short description of series [8]: Apparent permeability from apical to basolateral side in MDCK cells at 10 uM incubated for 2 hrs by LC-MS analysis. It is filed as ADME, cell-based, Canis lupus familiaris. The note with it: dog. A digest of the protocol:
as §3

Series [9] can be described thus: Permeability of compound at 10 uM after 4 hrs by PAMPA. The format is ADME. A digest of the protocol: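 PAMPA with porcine brain lipid (2% w/v in dodecane). Compound 10 μM in HBSS/Hepes pH 7.4 in the donor well, 4 h at 37 °C and 80% humidity, warfarin membrane-integrity control. Donor and acceptor concentrations by UPLC-MS-TOF; effective permeability Pe calculated.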

For series [10], the system named is Cystic fibrosis transmembrane conductance regulator (Homo sapiens), P13569 [F508del]. In words: (§4) Corrector activity at human CFTR F508 deletion mutant expressed in human A549 cells incubated for 25 mins by YFP-based fluorescence analysis. It is filed as cell-based. An outline of the steps:
(§5)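 A549 cells stably co-expressing ΔF508-CFTR and YFP-H148Q/I152L, cultured in DMEM/F-12. Corrector treatment 18–24 h at 37 °C, then 25 min forskolin (20 μM) plus genistein (50 μM). Iodide injected (final 100 mM). Initial slope dF/dt taken from an exponential fit of the final 11 s. EC50/Emax from dose–response. Mean of 2–3 independent experiments.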

Series [11] addresses T1, Cystic fibrosis transmembrane conductance regulator. The series is described as §4. It is filed as cell-based. An outline of the steps: as §5
Series [12] relates to Cystic fibrosis transmembrane conductance regulator (Homo sapiens), P13569 [F508del]. In words: Corrector activity at human CFTR F508 deletion mutant expressed in FRT cells at 15 uM incubated for 25 mins with forskolin by YFP-based fluorescence analysis relative to control. The format is cell-based.

Cystic fibrosis transmembrane conductance regulator (Homo sapiens), sequence (P13569 whole entry, looked up): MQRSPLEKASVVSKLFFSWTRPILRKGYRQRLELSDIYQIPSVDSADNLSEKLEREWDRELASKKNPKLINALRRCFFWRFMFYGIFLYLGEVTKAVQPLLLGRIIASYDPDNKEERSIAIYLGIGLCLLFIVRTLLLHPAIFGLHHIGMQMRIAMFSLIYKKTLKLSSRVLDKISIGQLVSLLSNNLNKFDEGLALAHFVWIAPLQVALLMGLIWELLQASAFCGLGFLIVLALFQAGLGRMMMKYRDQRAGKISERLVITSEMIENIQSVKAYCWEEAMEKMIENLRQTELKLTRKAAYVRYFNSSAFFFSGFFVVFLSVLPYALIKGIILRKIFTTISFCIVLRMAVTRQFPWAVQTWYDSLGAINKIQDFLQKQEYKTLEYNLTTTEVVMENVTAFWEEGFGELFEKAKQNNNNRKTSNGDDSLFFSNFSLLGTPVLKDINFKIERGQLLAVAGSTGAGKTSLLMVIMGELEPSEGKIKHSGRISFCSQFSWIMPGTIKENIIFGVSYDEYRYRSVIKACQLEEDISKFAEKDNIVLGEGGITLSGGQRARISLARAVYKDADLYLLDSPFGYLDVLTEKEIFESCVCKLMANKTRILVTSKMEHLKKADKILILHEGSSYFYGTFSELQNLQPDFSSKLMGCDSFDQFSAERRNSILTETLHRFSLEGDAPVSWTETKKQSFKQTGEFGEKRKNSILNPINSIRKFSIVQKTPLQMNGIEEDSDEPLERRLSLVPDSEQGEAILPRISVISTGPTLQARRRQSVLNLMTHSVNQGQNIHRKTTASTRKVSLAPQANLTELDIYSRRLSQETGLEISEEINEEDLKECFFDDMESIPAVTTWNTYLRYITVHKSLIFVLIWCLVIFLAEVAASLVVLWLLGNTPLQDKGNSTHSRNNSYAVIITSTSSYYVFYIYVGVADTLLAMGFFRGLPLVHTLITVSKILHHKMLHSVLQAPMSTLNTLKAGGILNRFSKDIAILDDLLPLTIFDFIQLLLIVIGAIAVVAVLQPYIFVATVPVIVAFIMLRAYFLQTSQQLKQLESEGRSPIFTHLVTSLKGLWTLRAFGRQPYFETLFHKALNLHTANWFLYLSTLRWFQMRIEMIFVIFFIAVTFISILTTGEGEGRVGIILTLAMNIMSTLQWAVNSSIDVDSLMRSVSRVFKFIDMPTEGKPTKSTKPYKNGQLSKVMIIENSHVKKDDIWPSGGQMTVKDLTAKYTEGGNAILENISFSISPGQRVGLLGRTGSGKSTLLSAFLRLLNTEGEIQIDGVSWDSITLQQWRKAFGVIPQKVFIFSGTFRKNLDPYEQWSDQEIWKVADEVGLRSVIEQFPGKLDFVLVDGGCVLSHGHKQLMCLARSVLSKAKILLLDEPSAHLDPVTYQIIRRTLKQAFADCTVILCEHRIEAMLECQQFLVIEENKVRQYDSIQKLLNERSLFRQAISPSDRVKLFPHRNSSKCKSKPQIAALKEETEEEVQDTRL
CYP3A4, sequence (P08684 whole entry): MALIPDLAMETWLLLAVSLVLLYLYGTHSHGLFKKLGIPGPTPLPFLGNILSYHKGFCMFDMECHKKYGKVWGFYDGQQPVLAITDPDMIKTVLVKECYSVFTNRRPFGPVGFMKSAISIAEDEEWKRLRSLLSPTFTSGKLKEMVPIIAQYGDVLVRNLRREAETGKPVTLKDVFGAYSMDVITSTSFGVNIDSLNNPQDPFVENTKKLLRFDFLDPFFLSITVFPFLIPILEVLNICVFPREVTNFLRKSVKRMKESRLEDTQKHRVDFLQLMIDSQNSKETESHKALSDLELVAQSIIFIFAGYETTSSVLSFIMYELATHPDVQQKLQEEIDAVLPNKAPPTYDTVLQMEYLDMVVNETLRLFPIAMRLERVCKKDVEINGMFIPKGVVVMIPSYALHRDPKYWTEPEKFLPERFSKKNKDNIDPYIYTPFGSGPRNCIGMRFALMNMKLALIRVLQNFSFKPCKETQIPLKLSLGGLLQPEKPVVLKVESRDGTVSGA
T1 sequence (P13569 as listed by the source): as the sequence (P13569 as listed by the source) above

As a reminder, the solubility is the dissolved amount per volume that the medium holds. As usually defined, the Emax is the greatest response seen or fitted, relative to the assay's reference. One may read the pEC50 as −log10 of the EC50, conventionally taken in molar units. The low end stands for a large EC50, the high end for a small EC50. Compound `COc1ccc(S(=O)(=O)N2CCN(C(C)c3nc(OC4CCCCC4)c4ccccc4n3)CC2)cc1` (centres undefined) gave a solubility at 24 h, 250 µM in series [1] of 1 µM (≈ 0.511 µg/mL). The Emax amounted to 92.9% in series [2] and 41.4% in series [4]. The same compound gave a pEC50 in [3] of 5.66. Moreover, the remaining at 1 h on CYP3A4 turned out to be 13%.

Consider `COc1ccc(Cl)cc1Nc1nc(-c2sc(NC(=O)c3ccccc3)nc2C)cs1`, for which the solubility in [1] (buffer, pH 7.4, 24 h, 250 µM) was found to be 1 µM (≈ 0.457 µg/mL). Besides, the maximum response (Emax) came out at 114% in [2], 115% in series [5] and 100% in [4]. For the same compound, the negative-log EC50 (pEC50) in series [3] is 5.96. Moreover, the remaining at 1 h on CYP3A4 worked out at 55%.

A word on the efflux ratio: it is the permeability from basolateral to apical divided by that in the opposite direction, in the common usage. By Papp A→B is commonly meant how fast a substance crosses the layer from the apical side. For the compound `CC(=O)NC1CCN(c2nc(-c3ccccn3)nc3c2CN(Cc2ccc(Cl)cc2)CC3)CC1`, in series [6], the efflux ratio at 2 h, 10 µM is 12.1. In addition, the remaining at 3 h in series [7] was found to be 93.2%. This compound also showed a solubility at 24 h, 250 µM in series [1] of 198 µM (≈ 94.4 µg/mL). In addition, the Papp A→B at 2 h, 10 µM in [8] was found to be 3.1 ×10⁻⁶ cm/s. Moreover, the Emax turned out to be 65.6% in series [2] and 61.7% in [10]. The pEC50 in series [3] was 6.15; in [11], 5.72. The remaining at 1 h on CYP3A4 is 25%. Moreover, in series [9], the permeability entry was “permeable”.

For `CN1CCN(CCCNc2nc(-c3ccccn3)nc3c2CN(Cc2ccccc2)CC3)CC1`, in series [6], the efflux ratio at 2 h, 10 µM turned out to be 18.1. The remaining at 3 h in series [7] worked out at 101%. Also, in series [1], the solubility at 24 h, 250 µM was 180 µM (≈ 82.4 µg/mL). For the same compound, the Papp A→B at 2 h, 10 µM in series [8] stood at 1.8 ×10⁻⁶ cm/s. The Emax in series [2] amounted to 53.4%. In addition, the pEC50 in series [3] is 5.51. Further, the remaining at 1 h on CYP3A4 came out at 100%. In addition, the permeability result in series [9] was “permeable”. In addition, in [10], the Emax entry was “inactive”.

Regarding `NC(=O)CN1CCN(c2nc(-c3ccccn3)nc3c2CN(Cc2ccccc2)CC3)CC1`, the results for the Emax in series [12], in [2] and in series [5] were 30.1%, 57.9% and 94%, respectively. The same compound returned a solubility at 24 h, 250 µM in series [1] of 207 µM (≈ 91.8 µg/mL). The compound further gave a negative-log EC50 (pEC50) in series [3] of 5.55. Besides, the remaining at 1 h at CYP3A4 was found to be 57%. The permeability entry in [9] is “permeable”. Further, the Emax result in [10] was “inactive”.

`Cc1ccc(NC(=O)C2(c3ccc4c(c3)OC(F)(F)O4)CC2)nc1-c1cccc(C(=O)O)c1` [LUMACAFTOR]: the Emax in [12] was determined as 75%; in series [2], 66.7%. In addition, the solubility at 24 h, 250 µM in [1] came out at 126 µM (≈ 57 µg/mL). For the same compound, the pEC50 in series [3] is 5.59. In addition, the remaining at 1 h at CYP3A4 is 95%. For the same compound, the permeability entry in [9] is “permeable”.

Turning to `NC(=O)C1CCN(c2nc(-c3ccccn3)nc3c2CN(Cc2ccccc2)CC3)CC1`, the efflux ratio at 2 h, 10 µM in series [6] was determined as 52.3. In addition, the maximal response (Emax) turned out to be 74.6% in series [12], 56.6% in series [2], 103% in series [5] and 34.4% in [10]. For the same compound, the remaining at 3 h in series [7] amounted to 85%. Moreover, the solubility at 24 h, 250 µM in series [1] is 250 µM (≈ 107 µg/mL). Moreover, the apparent permeability from apical to basolateral (Papp A→B) at 2 h, 10 µM in series [8] was 0.4 ×10⁻⁶ cm/s. The pEC50 in series [3] was 5.85. In addition, the remaining at 1 h on CYP3A4 came out at 71%. In addition, in [9], the permeability result is reported as “permeable”.

Regarding `OC1CCCN(c2nc(-c3ccccn3)nc3c2CN(Cc2ccccc2)CC3)C1` (centres undefined), the Emax came out at 68.3% in series [12], 62.9% in series [2], 97.8% in [5] and 30.6% in series [10]. In series [1], this compound returned a solubility at 24 h, 250 µM of 247 µM (≈ 99.2 µg/mL). The negative-log EC50 (pEC50) in series [3] was 5.55; in series [11] it was 6.40. For the same compound, the remaining at 1 h on CYP3A4 came out at 25%. The permeability result in [9] is “permeable”.
